# Compound activity (PubChem BioAssay)
# A selection: hits, their analogues and other compounds. The true share with any hit is near 1.9%.
# PLC-beta3 inh: PLC-beta3 (human) inhibition, primary screen; Q01970; Purified PLC-beta3, fluorogenic substrate, fluorescence; inhibition, % at 12.2 µM; 370,000 tested, 0.18% active; in the data active = inhibition above about 11%;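 also: 0% = median of compound wells on plate and 100% = full blocker control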
# proCasp3 act: activators of human procaspase-3; P42574; recombinant procaspase-3 D3A, Ac-DEVD-pNA absorbance 405 nm; activation, % at 8.5 µM; 330,000 tested, 0.11% active; AID 463141;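 active = activation above the mean of all tested compounds plus 3 SD, cut at about 21% in these data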;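 also: 0% = DMSO alone and 100% = DMSO wells spiked with extra 5 µM PC-3 D3A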
# Target sequence (P42574 whole entry D9A/D28A/D175A): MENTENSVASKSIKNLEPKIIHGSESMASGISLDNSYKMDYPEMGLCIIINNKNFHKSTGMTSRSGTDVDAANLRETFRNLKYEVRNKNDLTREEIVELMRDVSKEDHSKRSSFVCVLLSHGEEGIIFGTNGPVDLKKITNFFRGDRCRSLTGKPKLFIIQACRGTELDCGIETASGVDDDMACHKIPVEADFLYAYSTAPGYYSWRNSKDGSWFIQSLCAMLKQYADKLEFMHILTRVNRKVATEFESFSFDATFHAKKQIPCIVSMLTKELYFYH
#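 material = Procaspase-3 D3A mutant | probe or stimulus = Ac-DEVD-pNA | compound = single dose, 8.5 µM nominal compound, 0.8% DMSO | timing = 1 h preincubation, 2 h reaction | measured by = 405 nm absorbance of p-nitroaniline, reads at 0 and 120 min | benchmarks = DMSO-only low control, 5 µM PC-3 D3A high control | repeats = singlicate, each compound tested once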
# PLC-gamma1 inh: blocks human PLC-gamma1 enzyme activity; P19174; purified PLC-gamma1, fluorogenic substrate, fluorescence; inhibition, % at 12.2 µM; 370,000 tested, 0.84% active; in the data active = inhibition above about 9.5%
# HGIII-sPLA2 inh: Blocks human group III sPLA2 activity; QFRET BODIPY PC-A2 liposome hydrolysis, fluorescence; inhibition, % at 12.2 µM; 370,000 tested, 0.56% active;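 active = inhibition above mean plus 3 SD of compounds lying within the high and low control bounds, cut at about 19% in these data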;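 also: 0% = median of test compound wells and 100% = no enzyme DMSO wells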
# Arrestin-AP2 inh: human beta-arrestin and AP2 interaction inhibition; FITC-arrestin peptide / GST-AP2 beads, flow cytometry; AP2 beta2 appendage carries R879A mutation; inhibition, % at 10 µM; 340,000 tested, 0.31% active; AID 504490;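 active = inhibition above a set limit, near 3 SD of compounds lacking own fluorescence, cut at about 54% in these data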;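 also: plate controls were DMSO wells for no effect and 5 µM unlabelled arrestin peptide for full effect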
#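 Material – GST-tagged AP2 beta2-adaptin appendage (R879A) on 4 µm glutathione beads · Probe or stimulus – fluorescein-tagged arrestin peptide at 50 nM final · Timing – 12 min plus 1 h, RT · Detection – bead flow cytometry, FITC channel · Read-out basis – inhibition as reduced fluorescein signal on beads, percent · Medium – PBS plus Tween 20 (0.05%) and BSA (0.1%)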
# procasp7 counter: activates human procaspase-7, counter-screen for procaspase-3 activators; recombinant procaspase-7, Ac-DEVD-pNA absorbance 405 nm; D23A/D198A/D206A triple mutant, cannot self-cleave; scale: DMSO 0, 5 µM enzyme 100; activation, % at 8.5 µM; P55210; 330,000 tested, 0.093% active;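 active = percent activation above the screen-wide mean plus 3 SD, cut at about 25% in these data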
# Target sequence (P55210 whole entry D23A/D198A/D206A): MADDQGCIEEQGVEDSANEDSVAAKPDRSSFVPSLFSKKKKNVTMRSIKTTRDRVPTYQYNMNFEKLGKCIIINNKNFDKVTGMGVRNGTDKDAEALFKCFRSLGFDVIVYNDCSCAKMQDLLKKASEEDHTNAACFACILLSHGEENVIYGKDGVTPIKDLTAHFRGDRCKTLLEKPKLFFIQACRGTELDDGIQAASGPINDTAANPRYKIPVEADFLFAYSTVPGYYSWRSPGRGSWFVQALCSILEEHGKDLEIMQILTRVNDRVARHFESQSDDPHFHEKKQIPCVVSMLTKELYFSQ
#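 Assay system: Uncleavable procaspase-7 mutant enzyme / Input: 2 µM procaspase-7 mutant as dispensed / Dosing: single nominal 8.5 µM compound dose, 0.8% DMSO final / Timing: 1 h enzyme–compound preincubation and 2 h substrate reaction, both 25 °C / Detection: p-Nitroaniline absorbance at 405 nm, read at 0 and 120 min / Replication: singlicate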
# hGIII sPLA2 conf: human GIII-sPLA2 inhibition, confirmation; shares compounds with HGIII-sPLA2 inh; recombinant hGIII-sPLA2, BODIPY PC-A2 QFRET fluorescence; inhibition, % at 12.2 µM; 2,000 tested, 34% active;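 active = mean inhibition across triplicates above the hit cutoff set in the earlier primary screen, cut at about 19% in these data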;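 also: 0% = enzyme with DMSO and 100% = DMSO wells lacking enzyme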
# 535nm interf: optically interferes with 535nm fluorescence in sPLA2 counter-screen; BODIPY FL product fluorescence interference, QFRET; shares compounds with HGIII-sPLA2 inh; 2,000 tested, 8.5% active; inhibition, % at 12.2 µM;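 active = average inhibition above the solvent-only control mean plus 3 SD, cut at about 6% in these data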;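 also: 0% = DMSO with substrate plus product and 100% = DMSO with substrate alone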
# 535nm interf DR: 535nm optical interference dose response, HGIII-sPLA2 counter-screen. shares compounds with HGIII-sPLA2 inh. BODIPY FL product fluorescence interference, cell-free. IC50, µM. 240 tested, under 10 active. AID 743455;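 active = IC50 at or below 10 µM; inactive = IC50 above 10 µM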
# An asterisk follows results filed as active; · = no result shown.
SMILES,PLC-beta3 inh,proCasp3 act,PLC-gamma1 inh,HGIII-sPLA2 inh,Arrestin-AP2 inh,procasp7 counter,hGIII sPLA2 conf,535nm interf,others
Cc1ccc(S(=O)(=O)n2ccc(-c3c(-c4ccccc4)noc3C)n2)cc1,0.3,·,0.8,-3.3,·,·,·,·,
C#CCNC(=O)C[C@H]1C(=O)N(CC=C)C2=CCCC[C@@]21C(=O)OCC,-1.3,·,0.7,4.0,·,·,·,·,
Cc1c(C(=O)c2ccc(F)cc2F)c2ccccn2c1CCc1ccccn1,-335.2,·,-295.1,4.5,·,·,·,·,
CC(C)n1nnnc1C1(C)Cn2nccc2C(=O)N1Cc1cccc(C(F)(F)F)c1 (stereo not given),3.3,·,0.0,2.9,·,·,·,·,
COc1cc(OC)c(C2Nc3cccc4cccc(c34)N2)c(OC)c1,-37.8,·,-20.8,22.2*,25.6,·,37.2*,-2.7,535nm interf DR=>122
CCOC(=O)c1ccc2nc(NC(C)=O)sc2c1,1.8,4.0,0.6,-3.8,2.2,11.9,·,·,
O=C(COc1ccccc1O)NCCN1CCOCC1,-9.0,-0.8,6.3,19.7*,-3.9,-6.2,11.6,-2.2,
C[C@H]1COc2cc(N(C)CCO)ccc2S(=O)(=O)N1,1.0,·,1.9,2.8,·,·,·,·,
Cc1cnn(CCC(=O)NNC(=S)NCC(C)C)c1,1.1,-7.1,5.1,22.3*,0.6,5.3,8.3,-1.6,
Cn1cc(/C=C2\SC(=S)N(N3CCOCC3)C2=O)c2ccccc21,-6.9,-34.1,-3.0,21.5*,12.1,-28.9,6.0,-0.2,
COc1cc2c(cc1OC)C(c1ccccc1)=NCC2,-141.8,-5.6,-135.7,26.6*,-0.4,-7.9,0.1,-11.4,
COc1cc2c(cc1OC)[C@@H]1Cc3cc4c(cc3[C@H](C2)N1C)OCO4,2.2,6.5,-2.9,1.3,-4.2,-5.3,·,·,
Cc1ccc(C)c(NC(=S)Nc2ncccc2C)c1,1.1,-3.0,0.3,19.5*,11.0,8.9,10.1,-8.1,
CCC(C)NC(=O)CCSc1ccc(C)cc1 (stereo not given),-3.4,5.3,3.0,19.3*,0.5,2.8,0.8,-3.9,
CS(=O)(=O)N(CC(=O)O)c1cc(C(F)(F)F)ccc1Cl,2.9,2.7,-3.4,-1.7,4.8,3.9,·,·,
CC(C)Oc1ccc(CSC(=N)N)cc1,1.1,-1.9,-1.2,29.0*,7.7,6.0,-3.9,-7.7,
c1ccc(C2=NOC(c3nnc(-c4ccccc4)o3)C2)cc1 (stereo not given),1.4,0.1,1.6,1.3,3.9,7.8,·,·,
CCCOc1cccc(OCC(=O)Nc2nc3ccccc3[nH]2)c1,-5.1,-10.9,1.5,25.1*,8.4,-5.8,14.2,-3.3,
O=S(=O)(c1ccccc1)N1CCN(C(=S)Nc2ccc(Br)cc2)CC1,-8.8,·,1.3,5.8,-1.8,·,·,·,
COC(=O)[C@@]12C[C@@H](CC(=O)NCC34CC5CC(CC(C5)C3)C4)C(=O)N(Cc3ccco3)C1=CCC(C)(C)C2,6.5,·,4.0,-15.7,·,·,·,·,
CC/C(=C\c1ccc(N(C)C)cc1)c1ccncc1,-102.1,·,-83.9,22.6*,37.1,·,19.6*,-0.4,
COc1ccc(N=Cc2ccc(-c3ccccc3)o2)cc1,-8.6,0.0,0.7,-0.9,-9.0,-4.1,·,·,
COCCNc1nc(NCc2cnc(C)cn2)c2sccc2n1,-8.5,·,-0.6,21.7*,·,·,-2.1,-6.7,
O=C(NC(=S)N1CCN(c2c(Cl)cccc2[N+](=O)[O-])CC1)c1cccs1,3.1,-9.5,-0.9,16.8,-5.6,-8.0,·,·,
O=C(NNC(=S)NC1CC2C=CC1C2)c1cccnc1 (stereo not given),2.8,-4.3,1.6,22.0*,11.0,-2.0,21.2*,-8.0,
SMILES,PLC-beta3 inh,proCasp3 act,PLC-gamma1 inh,HGIII-sPLA2 inh,Arrestin-AP2 inh,procasp7 counter,hGIII sPLA2 conf,535nm interf,others
CCOC(=O)[C@@]12CN(C(=O)OC(C)(C)C)CC=C1N(Cc1ccc(OC)cc1)C(=O)[C@H]2CC(=O)NCc1ccccc1,-0.4,·,-1.8,-5.0,·,·,·,·,
CC(=O)CC[C@@H]1CC[C@]2(CCCN(S(C)(=O)=O)C2)O1,-2.5,·,4.9,21.9*,·,·,-1.5,-5.6,
CCN(CC)C(=O)c1ncn2c1c(=O)[nH]c1ccccc12,3.9,·,3.4,19.5*,·,·,5.7,-1.8,
COC(=O)c1c(NC(=S)Nc2cc(OC)c(Cl)cc2OC)sc2c1CCCCC2,-5.8,-5.0,-8.3,25.2*,19.2,-15.5,26.4*,11.3*,
C/C(=N\NC(=O)c1nnn(-c2nonc2N)c1-c1ccccc1)c1ccccc1O,-48.6,-26.6,-24.0,26.4*,23.1,-44.4,30.4*,1.6,535nm interf DR=>122
Cc1ncc(CO)c(/C=N/NC(=S)Nc2ccc(F)cc2)c1O,-150.0,-6.0,-132.0,19.7*,-4.6,-6.7,20.4*,-4.9,
COCCCN1C(=O)[C@H](CC(=O)N2CCN(C(=O)c3ccco3)CC2)[C@]2(C(=O)OC)CCCCC=C12,0.9,·,3.1,11.0,·,·,·,·,
O=C(N/N=C/c1ccc(O)c(O)c1O)/C(=C/c1ccc([N+](=O)[O-])cc1)NC(=O)c1ccccc1,5.5,-25.7,5.0,24.6*,30.2,-31.6,28.7*,6.1*,
O=C(CNC(=O)c1ccco1)Nc1ccc(N2CCCCCC2)cc1,-14.4,7.1,-1.2,22.5*,15.6,-5.7,12.2,0.3,
CC(C)(C)OC(=O)NCc1ccccc1/C=C/S(=O)(=O)NCc1ccc(F)cc1,4.6,·,1.4,-12.4,·,·,·,·,
CCN(CC)c1ccc(C=Nc2ccccc2C)c(O)c1,-66.7,-2.1,-61.9,20.2*,13.6,3.4,9.7,-3.2,
CC(=O)c1c(N2CCN(C)CC2)nc(=S)n(-c2cc(C)ccc2C)c1C,-0.7,-3.4,0.1,-1.7,-3.4,6.6,·,·,
C[C@H]1COc2cc(Br)ccc2S(=O)(=O)N1Cc1cn(CCC2OCCCO2)nn1,1.4,·,1.5,-5.2,·,·,·,·,
CCCC(=O)NC(c1ccc(N(C)C)cc1)c1ccc2cccnc2c1O (stereo not given),-8.6,-3.5,-1.8,23.2*,10.6,-0.7,25.2*,-5.3,
